From ChEMBL document CHEMBL1136006, “New PET imaging agent for the serotonin transporter: [(18)F]ACF (2-[(2-amino-4-chloro-5-fluorophenyl)thio]-N,N-dimethyl-benzenmethanamine)” (J Med Chem, 2002)

Legend:
[1] = organism: Rattus norvegicus; assay: Ratio of regional brain distribution of [18F]-ACF radiolabeled compound in rat hypothalamus to that of cerebellum after 60 min; assay type: ADME, organism-based; settings: in vivo, 1 h
Outline: (§1)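 Rats (three per group) under ether anesthesia got 30 μCi tracer in 0.2 mL saline into the femoral vein and were killed by cardiac excision at the stated time. Cortex, striatum, hippocampus, cerebellum, hypothalamus and the rest of brain were dissected, weighed and gamma counted. %dose/g was taken against counts of a diluted initial dose. Regional ratios are each region's %dose/g over cerebellum's. Mean ± SD.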

[2] = organism: Rattus norvegicus; assay: Ratio of regional brain distribution of [18F]ACF radiolabeled compound in rat hippocampus to that of cerebellum after 120 min; assay type: ADME, organism-based; settings: in vivo, 2 h; outline: as §1
[3] = organism: Rattus norvegicus; assay: Organ distribution of [18F]-ACF radiolabeled compound in rat heart after 240 min; assay type: ADME, organism-based; settings: in vivo, 4 h
Outline: (§2)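 Under ether anesthesia, 30 μCi no-carrier-added tracer in 0.2 mL saline injected into the femoral vein. Rats killed by cardiac excision at the stated time. Organs were removed, weighed and counted; % dose/organ was calculated against counts of a 1% initial-dose standard. Three rats per time, average ± SD.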

[4] = organism: Rattus norvegicus; assay: Regional brain distribution of [18F]ACF radiolabeled compound in rat hippocampus after 240 min; assay type: ADME, organism-based; settings: in vivo, 4 h; outline: as §1
[5] = system: Rattus norvegicus; assay: Effect of pretreatment with […] with a dose of 2 mg/kg (i.v.) on specific binding of [18F]ACF in rat brain hippocampus; assay type: ADME, organism-based; parameters: dose 2 mg/kg, route intravenous; settings: in vivo, iv
Outline: (§3)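 Rats pretreated iv with drug (2 mg/kg) or saline 5 min before iv [18F]ACF (50 μCi). Sacrificed 1 h after tracer. Brain regions were dissected, weighed and counted, and % dose/g was calculated against a diluted initial dose. Drug-treated rats were compared with saline controls by ANOVA/Dunnett's test (p<0.05). Three rats per point, average ± SD.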

[6] = organism: Rattus norvegicus; assay: Ratio of regional brain distribution of [18F]-ACF radiolabeled compound in rat striatum to that of cerebellum after 240 min; assay type: ADME, organism-based; settings: in vivo, 4 h; outline: as §1
[7] = organism: Rattus norvegicus; assay: Ratio of regional brain distribution of [18F]ACF radiolabeled compound in rat cerebellum to that of cerebellum after 30 min; assay type: ADME, organism-based; settings: in vivo, 0.5 h; outline: as §1
[8] = organism: Rattus norvegicus; assay: Organ distribution of [18F]ACF radiolabeled compound in rat kidney after 2 min; assay type: ADME, organism-based; settings: in vivo
Outline: (§4)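 Rats, three per time point, under ether anesthesia; 30 μCi tracer in 0.2 mL saline injected into femoral vein. Sacrificed by cardiac excision under ether at 2, 30, 60, 120 or 240 min. Organs removed, weighed and counted; % dose/organ calculated against counts of 1% of initial dose counted at the same time. Average of three rats ± SD.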

[9] = organism: Rattus norvegicus; assay: Organ distribution of [18F]-ACF radiolabeled compound in rat skin after 120 min; assay type: ADME, organism-based; settings: in vivo, 2 h; outline: as §2
[10] = system: Rattus norvegicus; assay: Effect of pretreatment with methylphenidate with a dose of 2 mg/kg (i.v.) on specific binding of [18F]ACF in rat brain cortex; assay type: ADME, organism-based; parameters: dose 2 mg/kg, route intravenous; settings: in vivo, iv; outline: as §3
[11] = system: Rattus norvegicus; assay: Ratio of effect of pretreatment with (+)-McN5652 with a dose of 2 mg/kg (i.v.) on specific binding of [18F]ACF in rat brain cortex to that of cerebellum; assay type: ADME, organism-based; parameters: dose 2 mg/kg, route intravenous; settings: in vivo, iv
Outline: (§5)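 Rats (three per point) pretreated iv with competing drug at 2 mg/kg or saline (control) 5 min before iv [18F]ACF (50 μCi). At 1 h post tracer, brain regions (cortex, striatum, hippocampus, cerebellum, hypothalamus, remainder) dissected, weighed, counted as % dose/g and expressed as ratio to cerebellum. Average ± SD; ANOVA with Dunnett's test vs saline controls, p < 0.05.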

[12] = system: Rattus norvegicus; assay: Ratio of effect of pretreatment with nisoxatine with a dose of 2 mg/kg (i.v.) on specific binding of [18F]-ACF in rat brain hippocampus to that of cerebellum; assay type: ADME, organism-based; parameters: dose 2 mg/kg, route intravenous; settings: in vivo, iv; outline: as §5
[13] = organism: Rattus norvegicus; assay: Ratio of regional brain distribution of [18F]ACF radiolabeled compound in rat hypothalamus to that of cerebellum after 240 min; assay type: ADME, organism-based; settings: in vivo, 4 h; outline: as §1
[14] = system: Rattus norvegicus; assay: Ratio of effect of pretreatment with nisoxatine with a dose of 2 mg/kg (i.v.) on specific binding of [18F]ACF in rat brain hypothalamus to that of cerebellum; assay type: ADME, organism-based; parameters: dose 2 mg/kg, route intravenous; settings: in vivo, iv; outline: as §5
[15] = organism: Rattus norvegicus; assay: Organ distribution of [18F]-ACF radiolabeled compound in rat kidney after 60 min; assay type: ADME, organism-based; settings: in vivo, 1 h; outline: as §2
[16] = organism: Rattus norvegicus; assay: Ratio of regional brain distribution of [18F]-ACF radiolabeled compound in rat hypothalamus to that of cerebellum after 30 min; assay type: ADME, organism-based; settings: in vivo, 0.5 h; outline: as §1
[17] = organism: Rattus norvegicus; assay: Organ distribution of [18F]-ACF radiolabeled compound in rat liver after 120 min; assay type: ADME, organism-based; settings: in vivo, 2 h; outline: as §2
[18] = organism: Rattus norvegicus; assay: Regional brain distribution of [18F]ACF radiolabeled compound in rat hippocampus after 2 min; assay type: ADME, organism-based; settings: in vivo; outline: as §1
[19] = organism: Rattus norvegicus; assay: Regional brain distribution of [18F]ACF radiolabeled compound in rat striatum after 60 min; assay type: ADME, organism-based; settings: in vivo, 1 h
Outline: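 Rats, three per group, under ether anaesthesia, given 30 μCi no-carrier-added tracer in 0.2 mL saline into the femoral vein. They were killed at the stated time by cardiac excision under ether. Striatum and other brain regions were dissected, weighed and counted. %dose/g was calculated against counts of 1% of the injected dose, as mean ± SD of three rats.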

[20] = organism: Rattus norvegicus; assay: Organ distribution of [18F]-ACF radiolabeled compound in rat kidney after 240 min; assay type: ADME, organism-based; settings: in vivo, 4 h; outline: as §2
[21] = target: Sodium-dependent noradrenaline transporter (Homo sapiens, UniProt P23975); assay: In vitro binding affinity in LLC-PK1 cells by Norepinephrine transporter binding assay by using [125I]-IPT as a radioligand; assay type: cell-based
Outline: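 LLC-PK1 cell membrane homogenates overexpressing DAT or NET. Incubated with 0.4 nM [125I]IPT and 8–10 competitor concentrations (10^-10 to 10^-5 M) in 50 mM Tris-HCl pH 7.4, 120 mM NaCl, 0.1% BSA for 1 h at room temperature. Nonspecific binding defined with 10 μM CFT. Filtered, gamma-counted, nonlinear regression. Mean ± SEM of three determinations in duplicate.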

[22] = organism: Rattus norvegicus; assay: Regional brain distribution of [18F]ACF radiolabeled compound in rat cerebellum after 120 min; assay type: ADME, organism-based; settings: in vivo, 2 h; outline: as §1
[23] = system: Rattus norvegicus; assay: Ratio of effect of pretreatment with (+)-McN5652 with a dose of 2 mg/kg (i.v.) on specific binding of [18F]ACF in rat brain striatum to that of cerebellum; assay type: ADME, organism-based; parameters: dose 2 mg/kg, route intravenous; settings: in vivo, iv; outline: as §5
[24] = organism: Rattus norvegicus; assay: Regional brain distribution of [18F]-ACF radiolabeled compound in rat hypothalamus after 120 min; assay type: ADME, organism-based; settings: in vivo, 2 h; outline: as §1
[25] = organism: Rattus norvegicus; assay: Ratio of regional brain distribution of [18F]-ACF radiolabeled compound in rat striatum to that of cerebellum after 120 min; assay type: ADME, organism-based; settings: in vivo, 2 h; outline: as §1
[26] = organism: Rattus norvegicus; assay: Organ distribution of [18F]ACF radiolabeled compound in rat blood after 30 min; assay type: ADME, organism-based; settings: in vivo, 0.5 h; outline: as §4
[27] = organism: Rattus norvegicus; assay: Organ distribution of [18F]ACF radiolabeled compound in rat liver after 240 min; assay type: ADME, organism-based; settings: in vivo, 4 h; outline: as §4
[28] = organism: Rattus norvegicus; assay: Organ distribution of [18F]-ACF radiolabeled compound in rat liver after 30 min; assay type: ADME, organism-based; settings: in vivo, 0.5 h; outline: as §2
[29] = organism: Rattus norvegicus; assay: Organ distribution of [18F]-ACF radiolabeled compound in rat muscle after 60 min; assay type: ADME, organism-based, Muscle tissue; settings: in vivo, 1 h; outline: as §2
[30] = system: Rattus norvegicus; assay: Effect of pretreatment with […] with a dose of 2 mg/kg (i.v.) on specific binding of [18F]ACF in rat brain blood; assay type: ADME, organism-based; parameters: dose 2 mg/kg, route intravenous; settings: in vivo, iv; outline: as §3
[31] = organism: Rattus norvegicus; assay: Ratio of regional brain distribution of [18F]ACF radiolabeled compound in rat cortex to that of cerebellum after 60 min; assay type: ADME, organism-based; settings: in vivo, 1 h; outline: as §1
[32] = system: Rattus norvegicus; assay: Ratio of effect of pretreatment with methylphenidate with a dose of 2 mg/kg (i.v.) on specific binding of [18F]ACF in rat brain striatum to that of cerebellum; assay type: ADME, organism-based; parameters: dose 2 mg/kg, route intravenous; settings: in vivo, iv; outline: as §5

Chain of Sodium-dependent noradrenaline transporter (P23975 whole entry, looked up): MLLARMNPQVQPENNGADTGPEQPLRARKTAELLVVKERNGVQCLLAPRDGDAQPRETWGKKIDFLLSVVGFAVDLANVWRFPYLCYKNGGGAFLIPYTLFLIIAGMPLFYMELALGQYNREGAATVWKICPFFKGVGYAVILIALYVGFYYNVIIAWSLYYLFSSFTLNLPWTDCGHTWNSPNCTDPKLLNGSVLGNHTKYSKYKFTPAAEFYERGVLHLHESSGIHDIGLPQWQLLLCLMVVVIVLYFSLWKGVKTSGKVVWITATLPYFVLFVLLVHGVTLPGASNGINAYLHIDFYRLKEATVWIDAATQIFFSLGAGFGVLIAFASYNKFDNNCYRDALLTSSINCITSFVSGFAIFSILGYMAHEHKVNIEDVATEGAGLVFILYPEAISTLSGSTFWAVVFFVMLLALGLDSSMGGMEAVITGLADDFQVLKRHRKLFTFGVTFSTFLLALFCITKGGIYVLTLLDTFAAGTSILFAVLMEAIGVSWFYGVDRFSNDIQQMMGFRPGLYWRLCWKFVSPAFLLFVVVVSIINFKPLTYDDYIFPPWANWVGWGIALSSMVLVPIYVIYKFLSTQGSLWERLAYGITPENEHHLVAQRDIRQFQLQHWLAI

- Ratio [1]: 3.53
- Ratio [2]: 2.67
- Dose/g [3]: 0.04 % dose/organ
- Dose/g [4]: 0.04%
- Dose/g [5]: 0.46%
- Ratio [6]: 2.35
- Ratio [7]: 1
- Dose/g [8]: 6.97 % dose/organ
- Dose/g [9]: 2.61 % dose/organ
- Dose/g [10]: 0.35%
- Ratio [11]: 1.43
- Ratio [12]: 2.44
- Ratio [13]: 2.37
- Ratio [14]: 2.89
- Dose/g [15]: 1.38 % dose/organ
- Ratio [16]: 2.29
- Dose/g [17]: 5.9 % dose/organ
- Dose/g [18]: 1.6%
- Dose/g [19]: 0.45%
- Dose/g [20]: 0.51 % dose/organ
- Ki [21]: 650 nM
- Dose/g [22]: 0.05%
- Ratio [23]: 1.48
- Dose/g [24]: 0.17%
- Ratio [25]: 2.97
- Dose/g [26]: 4.52 % dose/organ
- Dose/g [27]: 3.55 % dose/organ
- Dose/g [28]: 15.2 % dose/organ
- Dose/g [29]: 7.69 % dose/organ
- Dose/g [30]: 0.26%
- Ratio [31]: 2.1
- Ratio [32]: 2.75
SMILES: CN(C)Cc1ccccc1Sc1cc(F)c(Cl)cc1N
